Test results reported in ChEMBL document CHEMBL1146866, “Structural determinants for the membrane interaction of novel bioactive undecapeptides derived from gaegurin 5” (J Med Chem, 2006).
Where a SMILES comes first, the peptide text is derived from it.

What was measured:
RBCs [1] = experiment: Hemolytic activity against human red blood cells at 100 ug/ml; type: functional, Erythrocyte
Procedure, shortened: (§1)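 Human erythrocytes exposed to peptide. Hemolysis expressed as % relative to lysis by 0.2% Triton X-100.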

MKN-45 = experiment: Antitumor activity against human MKN45 cell line; type: functional, cell-based
A549 = experiment: Antitumor activity against human A549 cell line
HCT-116 = experiment: Antitumor activity against human HCT116 cell line; type: functional, cell-based
SK-MEL-2 = experiment: Antitumor activity against human SK-MEL-2 cell line; type: functional, cell-based
A498 = experiment: Antitumor activity against human A498 cell line
PC-3 = experiment: Antitumor activity against human PC3 cell line; type: functional, cell-based
NCI-H630 = experiment: Antitumor activity against human NCI-H630 cell line; type: functional, cell-based
SK-OV-3 = experiment: Antitumor activity against human SKOV3 cell line; type: functional, cell-based
MCF7 = experiment: Antitumor activity against human MCF7 cell line; type: functional, cell-based
RBCs [2] = experiment: Hemolytic activity against human red blood cells at 400 ug/ml; type: functional, Erythrocyte; procedure, shortened: as §1
RBCs [3] = experiment: Hemolytic activity against human red blood cells at 300 ug/ml; type: functional, Erythrocyte; procedure, shortened: as §1
RBCs [4] = experiment: Hemolytic activity against human red blood cells at 200 ug/ml; type: functional, Erythrocyte; procedure, shortened: as §1
MCF10 = experiment: Antitumor activity against human MCF10a cell line

| Compound | IC50 (MKN-45) | IC90 (MKN-45) | IC50 (A549) | IC90 (A549) | IC50 (HCT-116) | IC90 (HCT-116) | IC90 (SK-MEL-2) | IC50 (A498) | IC50 (PC-3) | IC90 (PC-3) | IC50 (NCI-H630) | IC90 (NCI-H630) | IC50 (SK-OV-3) | IC90 (SK-OV-3) | IC50 (MCF7) | IC90 (MCF7; read-out: IC90) | Activity (RBCs [1]) | Activity (RBCs [2]) | Activity (RBCs [3]) | Activity (RBCs [4]) | further results |
| --- | --- | --- | --- | --- | --- | --- | --- | --- | --- | --- | --- | --- | --- | --- | --- | --- | --- | --- | --- | --- | --- |
| H-FLGALFKVASK-OH |  |  |  |  |  |  |  |  |  |  |  |  |  |  |  |  | 6.06% | 6.21% | 6.06% | 6.06% |  |
| H-FLGALFKVASKVL-OH |  |  |  |  |  |  |  |  |  |  |  |  |  |  |  |  | 25.8% |  |  |  |  |
| H-FLGALFKWASK-OH | 113 µM | 151 µM | 330 µM |  | 114 µM | 170 µM |  | 169 µM | 137 µM | 195 µM | 102 µM | 117 µM | 119 µM | 166 µM | 157 µM | 229 µM | 6.21% | 6.67% | 6.36% | 6.36% | IC50 (MCF10): 343 µM |

Continued, in another order:

| IC50 (MKN-45) | IC90 (MKN-45) | IC50 (A549) | IC90 (A549) | IC50 (HCT-116) | IC90 (HCT-116) | IC90 (SK-MEL-2) | IC50 (A498) | IC50 (PC-3) | IC90 (PC-3) | IC50 (NCI-H630) | IC90 (NCI-H630) | IC50 (SK-OV-3) | IC90 (SK-OV-3) | IC50 (MCF7) | IC90 (MCF7; read-out: IC90) | Compound | Activity (RBCs [1]) | Activity (RBCs [2]) | Activity (RBCs [3]) | Activity (RBCs [4]) | further results |
| --- | --- | --- | --- | --- | --- | --- | --- | --- | --- | --- | --- | --- | --- | --- | --- | --- | --- | --- | --- | --- | --- |
| 13.7 µM | 24 µM | 57.1 µM | 89.1 µM | 44.4 µM | 89.1 µM | 18.2 µM | 54.1 µM | 17.1 µM | 22.9 µM | 16.4 µM | 25.1 µM | 15 µM | 23.4 µM | 72 µM |  | CC[C@H](C)[C@H](NC(=O)[C@H](C)NC(=O)[C@H](CS)NC(=O)[C@H](CCCCN)NC(=O)[C@@H](NC(=O)[C@H](CO)NC(=O)[C@@H]1CCCN1C(=O)[C@H](CC(C)C)NC(=O)[C@@H](NC(=O)[C@H](CCCCN)NC(=O)[C@H](CO)NC(=O)[C@H](C)NC(=O)[C@@H](NC(=O)[C@H](CCCCN)NC(=O)[C@H](Cc1ccccc1)NC(=O)[C@H](CC(C)C)NC(=O)[C@H](C)NC(=O)CNC(=O)[C@H](CC(C)C)NC(=O)[C@@H](N)Cc1ccccc1)C(C)C)C(C)C)C(C)C)C(=O)N[C@H](C(=O)N[C@@H](CCCCN)C(=O)N[C@@H](CCCCN)C(=O)N[C@@H](CS)C(=O)O)[C@@H](C)O (H-FLGALFKVASKVLPSVKCAITKKC-OH) | 6.8% |  |  |  | IC50 (SK-MEL-2): 18.6 µM; IC90 (MCF7): 93.3 µM |
|  | 0.204 µM |  | 0.041 µM |  | 0.008 µM | 0.037 µM |  |  | 0.832 µM |  | 0.372 µM | 0.005 µM | 0.071 µM |  | 0.015 µM | CC(=O)O[C@H]1C(=O)[C@@]2(C)[C@H]([C@H](OC(=O)c3ccccc3)[C@]3(O)C[C@H](OC(=O)[C@H](O)[C@@H](NC(=O)c4ccccc4)c4ccccc4)C(C)=C1C3(C)C)[C@]1(OC(C)=O)CO[C@@H]1C[C@@H]2O [PACLITAXEL] |  |  |  |  | IC90 (A498): 0.229 µM |
| 63.8 µM | 85.1 µM | 82 µM | 102 µM | 23.5 µM | 56.2 µM | 46.8 µM | 56.5 µM | 95.5 µM | 112 µM | 58.6 µM | 81.3 µM | 71.1 µM | 89.1 µM | 59.6 µM | 110 µM | H-FLGWLFKVASK-OH | 6.52% | 9.24% | 7.12% | 6.82% | IC50 (MCF10): 240 µM; IC50 (SK-MEL-2): 23.5 µM; IC90 (A498): 83.2 µM |
